Data set [1] can be described thus: folding enthalpy; higher = less favourable; fluorescence melt of hairpins on a sequencing array, two-state fit. The note with it: sodium 0.088 M. Put shortly:
(§1)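 Folding enthalpy and melting temperature come from bootstrapped two-state fits to Cy3 fluorescence of library hairpins carrying annealed Cy3 and quencher oligos on a sequenced MiSeq flow cell. Imaging was done in 50 mM Na-HEPES pH 8.0, 25 mM NaCl, stepping by 2.5 °C up to 60 °C, and signals were normalised to pre-quench Cy3 and to control constructs. Results of four replicates were combined by inverse variance, and fitted temperatures were raised by 9.35 °C to match UV melts.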

Data set [2] is described as follows: melting temperature; fluorescence melt of hairpins on a sequencing array, two-state fit, raised by 9.35 °C to match UV melts. The following applies: sodium 0.088 M. The procedure, abridged: as §1

For GGCGTAGCGAAAGCTGCC (((..(((....)))))), in data set [1], the folding enthalpy was -21.9 kcal/mol. The Tm in data set [2] was 55.3 °C.

In the case of GGCGTAGGAAACTACACC ((.((((....)))).)), the folding enthalpy in data set [1] was -29.1 kcal/mol. The Tm in data set [2] was found to be 44.4 °C.

For GGCGTAGGAAACTACGTC (.(((((....))))).), the folding enthalpy in data set [1] was -34.7 kcal/mol. The Tm in data set [2] amounted to 52.4 °C.

Take GGCGTAGGAAACTGCGCC ((((.((....)).)))): the folding enthalpy in data set [1] is -48.8 kcal/mol. Besides, the Tm in data set [2] was 62.3 °C.

For GGCGTCCGAAAGGAAGCC (((.(((....))).))), the folding enthalpy in data set [1] is -34.7 kcal/mol. Also, the Tm in data set [2] is 67 °C.

On to GGCGTCCGAAAGGAGCC (((.(((....)))))), for which the folding enthalpy in data set [1] is -25.9 kcal/mol. Further, the Tm in data set [2] was 59.5 °C.

With GGCGTCGAAAGACAGCC ((((((....))).))), the folding enthalpy in data set [1] was -34.3 kcal/mol. In data set [2], the Tm was 63.7 °C.

Take GGCGTCGAAAGACCGGCC ((((((....)))..))): the folding enthalpy in data set [1] was -19.4 kcal/mol. For the same sequence, the Tm in data set [2] was 51 °C.

Take GGCGTCGAAAGACGCGCC ((((((....)))..))): the folding enthalpy in data set [1] is -6.87 kcal/mol. For the same sequence, the Tm in data set [2] was 62.7 °C.

For GGCGTCGAAAGACTAGCC ((((((....)))..))), in data set [1], the folding enthalpy is -34 kcal/mol. For the same sequence, the Tm in data set [2] is 54.5 °C.

For GGCGTCTCGAAAGAGGCC (((..(((....)))))), the folding enthalpy in data set [1] is -33.3 kcal/mol. Moreover, in data set [2], the Tm was 53 °C.

For the sequence GGCGTGGGAAACCGTGCC (((..((....))..))), in data set [1], the folding enthalpy is -32.1 kcal/mol. The Tm in data set [2] was 49.1 °C.

Regarding GGCGTTGGAAACAGTGCC (((..((....))..))), the folding enthalpy in data set [1] is -28.2 kcal/mol. For the same sequence, the Tm in data set [2] was found to be 42.6 °C.

For GGCGTTGGAAACGACGTC (.(((.(....).))).), the folding enthalpy in data set [1] is -29.8 kcal/mol. Also, the Tm in data set [2] amounted to 58.1 °C.

As for GGCGTTGGAAACGATGCC (((.(.(....).).))), the folding enthalpy in data set [1] was -24.9 kcal/mol. In data set [2], the Tm stood at 48 °C.

Turning to GGCTAAGGAAACTCAGCC ((((.((....)).)))), the folding enthalpy in data set [1] was -27.3 kcal/mol. Moreover, in data set [2], the Tm is 38.1 °C.

As for GGCTACGAAAGTAAGCC ((((((....))).))), the folding enthalpy in data set [1] is -36.3 kcal/mol. The Tm in data set [2] stood at 58.4 °C.

Regarding GGCTACGAAAGTAATGCC ((((((....)))..))), in data set [1], the folding enthalpy was -22.6 kcal/mol. For the same sequence, the Tm in data set [2] was found to be 46.9 °C.

On to GGCTACGAAAGTACTGCC ((((((....)))..))), for which the folding enthalpy in data set [1] is -22.7 kcal/mol. Also, the Tm in data set [2] was 39.6 °C.

For the sequence GGCTACGAAAGTAGGCC ((((((....))).))), the folding enthalpy in data set [1] was -17.3 kcal/mol. In data set [2], the Tm was 57.6 °C.

Take GGCTACGAAAGTAGTGCC ((((((....)))..))): the folding enthalpy in data set [1] is -16.6 kcal/mol. Further, the Tm in data set [2] came to 46.7 °C.

Turning to GGCTACGGAAACGTAGTC (.(((((....))))).), the folding enthalpy in data set [1] was -28.9 kcal/mol. Moreover, the Tm in data set [2] is 53.6 °C.

As for GGCTACTCGAAAGAGGCC (((..(((....)))))), the folding enthalpy in data set [1] is -30 kcal/mol. In addition, in data set [2], the Tm worked out at 45.7 °C.

On to GGCTAGCGAAAGCTCGCC (((.(((....))).))), for which the folding enthalpy in data set [1] was -36.3 kcal/mol. Moreover, the Tm in data set [2] amounted to 58.8 °C.

On to GGCTAGGGAAACCTAACC ((.((((....)))).)), for which the folding enthalpy in data set [1] was -30.3 kcal/mol. The Tm in data set [2] turned out to be 35.2 °C.

Regarding GGCTAGGGAAACCTAGTC (.(((((....))))).), the folding enthalpy in data set [1] was -41.7 kcal/mol. Further, in data set [2], the Tm is 48.8 °C.

Turning to GGCTATCGAAAGATGGCC (((.(((....))).))), the folding enthalpy in data set [1] was -52.3 kcal/mol. In data set [2], the Tm came to 59.8 °C.

As for GGCTATGGAAACATAACC ((.((((....)))).)), the folding enthalpy in data set [1] was -25.7 kcal/mol. For the same sequence, the Tm in data set [2] came out at 34.4 °C.

Regarding GGCTATGGAAACATAGTC (.(((((....))))).), the folding enthalpy in data set [1] was -34.7 kcal/mol. Further, the Tm in data set [2] worked out at 46.5 °C.

On to GGCTCACCGAAAGGTGCC (((..(((....)))))), for which the folding enthalpy in data set [1] is -10.9 kcal/mol. In addition, the Tm in data set [2] worked out at 39.6 °C.

On to GGCTCACGAAAGTGCGCC (((.(((....))).))), for which the folding enthalpy in data set [1] is -50.9 kcal/mol. The Tm in data set [2] was determined as 58.4 °C.

As for GGCTCAGGAAACTGAACC ((.((((....)))).)), the folding enthalpy in data set [1] is -32.3 kcal/mol. Also, the Tm in data set [2] was 41.8 °C.

Take GGCTCAGGAAACTGAGTC (.(((((....))))).): the folding enthalpy in data set [1] is -40.2 kcal/mol. In addition, the Tm in data set [2] stood at 52.6 °C.

Turning to GGCTCCGAAAGGACAGCC ((((((....)))..))), the folding enthalpy in data set [1] was -23.1 kcal/mol. The Tm in data set [2] worked out at 50.6 °C.

On to GGCTCCGAAAGGACTGCC ((((((....)))..))), for which, in data set [1], the folding enthalpy was -19.1 kcal/mol. For the same sequence, in data set [2], the Tm was found to be 47.6 °C.

GGCTCCGAAAGGAGTGCC ((((((....)))..))): the folding enthalpy in data set [1] is -14.5 kcal/mol. The Tm in data set [2] came out at 50 °C.

For the origin of these results see the array DNA melting data of Ke et al. (doi:10.1101/2024.01.08.574731).
